Source: ChEMBL document CHEMBL1933052, “Synthesis and anti-protozoal activity of novel dihydropyrrolo[3,4-d][1,2,3]triazoles” (Eur J Med Chem, 2012)
≈ marks a conversion by molar mass, not a printed value.

Assays:
L6 = test: Cytotoxicity against rat L6 cells after 72 hrs by resazurin assay; assay type: cell-based; details: L6, 72 h
How it was run: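 L6 rat skeletal myoblasts, 4×10^4 cells/well in RPMI 1640 with 10% FBS and L-glutamine; seven 3-fold serial dilutions, 90 to 0.123 µg/mL; 72 h; microscopic check of controls and sterility; resazurin added, 2 h further; fluorescence read at ex 536/em 588 nm.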

[1] = tested on: Trypanosoma brucei rhodesiense; test: Trypanocidal activity against Trypanosoma brucei rhodesiense STIB 900 bloodstream forms after 72 hrs by resazurin assay; assay type: functional, organism-based; details: STIB 900, 72 h
How it was run: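 Bloodstream forms, 10^4/well, in MEM with 25 mM HEPES, extra glucose, non-essential amino acids, 0.2 mM 2-mercaptoethanol, 1 mM pyruvate, 15% heat-inactivated horse serum; seven 3-fold dilutions 90 to 0.123 µg/mL; 37 °C, 5% CO2, 72 h; resazurin 2–4 h more; fluorescence ex 536/em 588 nm; melarsoprol standard.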

Trypanosoma cruzi = test: Trypanocidal activity against trypomastigote Trypanosoma cruzi Tulahuen C2C4 infected in L6 cells after 96 hrs by beta-galactosidase reporter gene assay; assay type: functional, organism-based; details: Tulahuen C2C4, L6, 96 h
Leishmania donovani = test: Leishmanicidal activity against Leishmania donovani MHOM/ET/67/L82 amastigote forms after 72 hrs by resazurin assay; assay type: functional, organism-based; details: MHOM/ET/67/L82, 72 h
Plasmodium falciparum = test: Antimalarial activity against chloquine- and pyrimethamine-resistant Plasmodium falciparum K1 erythrocytic stage assessed as inhibition of [3H]hypoxanthine incorporation after 48 hrs by liquid scintillation counting; assay type: functional, organism-based
How it was run: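 Erythrocytic-stage cultures in hypoxanthine-free RPMI 1640 with 5% Albumax, exposed to serial drug dilutions at 37 °C under reduced oxygen for 48 h. 0.5 μCi [3H]-hypoxanthine per well was then added for a further 24 h. Cells were harvested onto glass-fibre filters and counted as CPM, expressed as % of untreated controls. IC50 was read from dose–response curves. Chloroquine was the reference.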

SMILES	IC50 (L6) [µg/mL]	IC50 [1] [µg/mL]	IC50 (Trypanosoma cruzi) [µg/mL]	IC50 (Leishmania donovani) [µg/mL]	IC50 (Plasmodium falciparum) [µg/mL]
O=C1[C@H]2N=NN(Cc3nc(-c4ccccc4)no3)[C@H]2C(=O)N1c1ccccc1	47.3 (≈ 126 µM)	7 (≈ 18.7 µM)	46.1 (≈ 123 µM)	1.6 (≈ 4.27 µM)	22.6 (≈ 60.4 µM)
O=C1[C@H]2N=NN(Cc3nc(-c4ccc(Cl)cc4)no3)[C@H]2C(=O)N1c1ccccc1	49.5 (≈ 121 µM)	17.2 (≈ 42.1 µM)	49 (≈ 120 µM)	3.2 (≈ 7.83 µM)	24.9 (≈ 60.9 µM)
O=C1[C@H]2N=NN(Cc3nc(-c4ccc(Br)cc4)no3)[C@H]2C(=O)N1c1ccccc1	58.6 (≈ 129 µM)	18.2 (≈ 40.2 µM)	54.9 (≈ 121 µM)	3.5 (≈ 7.72 µM)	26.9 (≈ 59.3 µM)
O=C1[C@H]2N=NN(Cc3nc(-c4ccc(F)cc4)no3)[C@H]2C(=O)N1c1ccccc1	> 100	12.3 (≈ 31.3 µM)	62.4 (≈ 159 µM)	4.1 (≈ 10.4 µM)	23.6 (≈ 60.2 µM)
Cc1ccc(-c2noc(CN3N=N[C@@H]4C(=O)N(c5ccccc5)C(=O)[C@@H]43)n2)cc1	15.2 (≈ 39.1 µM)	8.4 (≈ 21.6 µM)	38.9 (≈ 100 µM)	2.2 (≈ 5.66 µM)	13.2 (≈ 34 µM)
O=C1[C@H]2N=NN(Cc3nc(-c4ccc(I)cc4)no3)[C@H]2C(=O)N1c1ccccc1	48.6 (≈ 97.2 µM)	18.8 (≈ 37.6 µM)	47.2 (≈ 94.4 µM)	3.6 (≈ 7.2 µM)	20.4 (≈ 40.8 µM)
O=C1[C@H]2N=NN(Cc3nc(-c4ccc([N+](=O)[O-])cc4)no3)[C@H]2C(=O)N1c1ccccc1	> 100	8 (≈ 19.1 µM)	41.1 (≈ 98 µM)	2 (≈ 4.77 µM)	14.7 (≈ 35.1 µM)
COc1ccc(-c2noc(CN3N=N[C@@H]4C(=O)N(c5ccccc5)C(=O)[C@@H]43)n2)cc1	> 100	16.9 (≈ 41.8 µM)	54 (≈ 134 µM)	3.4 (≈ 8.41 µM)	17 (≈ 42 µM)
CSc1ccc(-c2noc(CN3N=N[C@@H]4C(=O)N(c5ccccc5)C(=O)[C@@H]43)n2)cc1	> 100	16.3 (≈ 38.8 µM)	48.5 (≈ 115 µM)	3.5 (≈ 8.32 µM)	20.6 (≈ 49 µM)
O=C1[C@H]2N=NN(Cc3nc(-c4ccc(C(F)(F)F)cc4)no3)[C@H]2C(=O)N1c1ccccc1	44.4 (≈ 100 µM)	13.9 (≈ 31.4 µM)	51.4 (≈ 116 µM)	3.7 (≈ 8.36 µM)	15 (≈ 33.9 µM)
CN(C)c1ccc(-c2noc(CN3N=N[C@@H]4C(=O)N(c5ccccc5)C(=O)[C@@H]43)n2)cc1	> 100	13.1 (≈ 31.4 µM)	36.6 (≈ 87.7 µM)	4.5 (≈ 10.8 µM)	21 (≈ 50.3 µM)
O=C(Cn1ccnc1[N+](=O)[O-])NCc1ccccc1 [BENZNIDAZOLE]			0.464 (≈ 1.78 µM)		
CCCCCCCCCCCCCCCCOP(=O)([O-])OCC[N+](C)(C)C [MILTEFOSINE]				0.171 (≈ 0.42 µM)	
COc1cc([C@@H]2c3cc4c(cc3[C@H](O)[C@H]3COC(=O)[C@H]23)OCO4)cc(OC)c1OC [PODOFILOX]	0.007 (≈ 0.0169 µM)				
